Among the data in ChEMBL document CHEMBL1926598, “Synthesis, anti-inflammatory activity and ulcerogenic liability of novel nitric oxide donating/chalcone hybrids” (Bioorg Med Chem, 2012) are inhibition in vivo, Activity and UI values, retold here.

Data set [1] deals with Rattus norvegicus. The experiment in a line: Antiinflammatory activity in albino rat assessed as inhibition of carrageenan-induced paw edema at 100 mg/kg, po administered 30 mins prior to challenge measured after 5 hrs relative to untreated control. Type of data set: functional. The method in brief:
(§1)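 Adult male albino rats (120–140 g), groups of four, fasted 24 h with water allowed. Test compound suspended in 0.5% w/v CMC in water, given orally at 100 mg/kg; controls received CMC alone. After 30 min, 0.1 mL of 1% carrageenan in saline injected subplantar into right hind paw, saline into left. Paw thickness measured by caliper; % inhibition = [(VR−VL)control − (VR−VL)treated]/(VR−VL)control ×100; one-way ANOVA versus control.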
For orientation: The carrageenan paw model is a standard test of acute inflammation.

The nature of data set [2]: Induction of nitric oxide release at 0.1 mM after 5 hrs in phosphate buffer at pH 7.4 by Griess assay. The format is physicochemical. As to conditions: pH 7.4, 5 h, 100 µM; call rule not given here. In short, it runs like this:
(§2)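 Compound at a final 10^-4 M with 0.5 mM N-acetylcysteine in phosphate buffer pH 7.4 at 37 °C. Reaction mixture treated with Griess reagent (sulfanilamide, N-naphthylethylenediamine, phosphoric acid), 10 min at room temperature, absorbance read at 546 nm. Sodium nitrite standards (10–80 nmol/mL) used for calibration. NO reported as mol/mol, n = 4 reaction mixtures.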
(Griess reagent forms a coloured azo dye with nitrite.)

Data set [3] can be described thus: Induction of nitric oxide release at 0.1 mM after 6 hrs in phosphate buffer at pH 7.4 by Griess assay. Type of data set: physicochemical. As to conditions: pH 7.4, 6 h, 100 µM. In short, it runs like this: as §2
Data set [4] relates to Rattus norvegicus. The experiment in a line: Gastric toxicity in albino rat assessed as ulcer index at 100 mg/kg, po after 5 hrs. Type of data set: organism-based. Details: dose 100 mg/kg, route oral. As to conditions: in vivo. In short, it runs like this:
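Rats dosed orally at 100 mg/kg in 0.5% CMC (n = 4). Stomach lesions counted and graded by area: level I <1 mm², II 1–3 mm², III >3 mm². Ulcer index = 1×(level I count) + 2×(level II) + 3×(level III). Mean ± SEM; one-way ANOVA versus control.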

Data set [5] concerns Rattus norvegicus. Put plainly: Antiinflammatory activity in albino rat assessed as inhibition of carrageenan-induced paw edema at 100 mg/kg, po administered 30 mins prior to challenge measured after 1 hr relative to untreated control. Type of data set: functional. In short, it runs like this: as §1
A short description of data set [6]: Induction of nitric oxide release at 0.1 mM after 4 hrs in phosphate buffer at pH 7.4 by Griess assay. The format is physicochemical. As to conditions: pH 7.4, 4 h, 100 µM. In short, it runs like this:
as §2

In data set [7] the test system is Rattus norvegicus. Put plainly: Antiinflammatory activity in albino rat assessed as inhibition of carrageenan-induced paw edema at 100 mg/kg, po administered 30 mins prior to challenge measured after 3 hrs relative to indomethacin. Type of data set: functional. Details: scale not given: the % may be the effect or the level left. In short, it runs like this: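 Carrageenan paw edema in male albino rats (120–140 g, n = 4, fasted 24 h), compound 100 mg/kg po in 0.5% CMC 30 min before subplantar 1% carrageenan (0.1 mL). Percent edema inhibition at the stated hour from right minus left paw thickness versus the CMC control, then expressed as a percentage of the indomethacin (100 mg/kg) response at the same time.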

A short description of data set [8]: Induction of nitric oxide release at 0.1 mM after 3 hrs in phosphate buffer at pH 7.4 by Griess assay. Type of data set: physicochemical. As to conditions: pH 7.4, 3 h, 100 µM. The method in brief: as §2
Data set [9] concerns Rattus norvegicus. The experiment in a line: Antiinflammatory activity in albino rat assessed as inhibition of carrageenan-induced paw edema at 100 mg/kg, po administered 30 mins prior to challenge measured after 3 hrs relative to untreated control. Type of data set: functional. The method in brief:
as §1

Data set [10] can be described thus: Induction of nitric oxide release at 0.1 mM after 2 hrs in phosphate buffer at pH 7.4 by Griess assay. As to conditions: pH 7.4, 2 h, 100 µM. The format is physicochemical. The method in brief:
as §2

A short description of data set [11]: Induction of nitric oxide release at 0.1 mM after 1 hr in phosphate buffer at pH 7.4 by Griess assay. The format is physicochemical. As to conditions: pH 7.4, 1 h, 100 µM. The method in brief:
as §2

Data set [12] relates to Rattus norvegicus. The experiment in a line: Antiinflammatory activity in albino rat assessed as inhibition of carrageenan-induced paw edema at 100 mg/kg, po administered 30 mins prior to challenge measured after 4 hrs relative to untreated control. Type of data set: functional. In short, it runs like this:
as §1

In data set [13] the test system is Rattus norvegicus. The experiment in a line: Antiinflammatory activity in albino rat assessed as inhibition of carrageenan-induced paw edema at 100 mg/kg, po administered 30 mins prior to challenge measured after 2 hrs relative to untreated control. The format is functional. In short, it runs like this: as §1
A short description of data set [14]: Induction of nitric oxide release at 0.1 mM in 0.1 N HCl buffer at pH 1.0 by Griess assay. The format is physicochemical. As to conditions: pH 1, 100 µM. The method in brief: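 Griess procedure as at neutral pH, but in 0.1 N HCl pH 1 in place of phosphate buffer. Compound at a final 10^-4 M with N-acetylcysteine, 37 °C. Absorbance read at 546 nm against sodium nitrite standards (10–80 nmol/mL). Release expressed relative to a theoretical 1 mol NO/mol compound.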

The structures appear in SMILES notation.

Usually inhibition in vivo stands for how much of the control response was suppressed. Consider `C/C(=N/O)c1ccc(OCC(=O)Nc2ccc(C(=O)/C=C/c3ccco3)cc2)cc1`, for which the inhibition in vivo at 100 mg/kg in the data set with Rattus norvegicus [1] was found to be 42%; in the data set with Rattus norvegicus [5] it was 36%; in the data set with Rattus norvegicus [9] it was 49%; in the data set on Rattus norvegicus [12], 48%; in the data set on Rattus norvegicus [13], 44%. Further, the Activity in data set [2] is reported as 0.14 mol/mol; in data set [3], 0.13 mol/mol; in data set [6] it was 0.28 mol/mol; in the data set on Rattus norvegicus [7] it was 64%; in data set [8], 0.12 mol/mol; in data set [10], 0.12 mol/mol. Further, the Activity in [11] is given as 0.1 mol/mol; in data set [14], “Not Active”. Moreover, the UI in the data set on Rattus norvegicus [4] is 4.8.
As to `COc1ccc(/C=C/C(=O)c2ccc(NC(=O)C(C)O[N+](=O)[O-])cc2)cc1` (stereo unspecified), the inhibition in vivo at 100 mg/kg in the data set with Rattus norvegicus [1] is 35%; in the data set with Rattus norvegicus [5], 43%; in the data set with Rattus norvegicus [9], 50%; in the data set on Rattus norvegicus [12] it was 43%; in the data set on Rattus norvegicus [13] it was 46%. The Activity in data set [2] was 0.15 mol/mol; in [3] it was 0.14 mol/mol; in [6], 0.17 mol/mol; in the data set with Rattus norvegicus [7], 65%; in [8] it was 0.37 mol/mol; in data set [10], 0.12 mol/mol. Further, the Activity was 0.11 mol/mol in data set [11] and “Not Active” in data set [14]. In addition, the UI in the data set on Rattus norvegicus [4] was 8.
Take `CC(O[N+](=O)[O-])C(=O)Nc1ccc(C(=O)/C=C/c2ccco2)cc1` (stereo unspecified): the inhibition in vivo at 100 mg/kg in the data set with Rattus norvegicus [1] was 49%; with Rattus norvegicus [5], 41%; in the data set with Rattus norvegicus [9] it was 54%; in the data set on Rattus norvegicus [12], 49%; with Rattus norvegicus [13], 48%. Besides, the Activity in data set [2] worked out at 0.11 mol/mol; in data set [3], 0.09 mol/mol; in data set [6] it was 0.13 mol/mol; with Rattus norvegicus [7], 69%; in [8], 0.38 mol/mol; in data set [10], 0.11 mol/mol. In addition, the Activity in [11] is listed as 0.09 mol/mol; in data set [14], “Not Active”. Moreover, in the data set with Rattus norvegicus [4], the UI was 5.7.
As for `O=C(CO[N+](=O)[O-])Nc1ccc(C(=O)/C=C/c2ccco2)cc1`, the inhibition in vivo at 100 mg/kg in the data set with Rattus norvegicus [1] turned out to be 39%; with Rattus norvegicus [5], 34%; in the data set with Rattus norvegicus [9] it was 48%; with Rattus norvegicus [12], 40%; with Rattus norvegicus [13], 36%. Further, the Activity in data set [2] is given as 0.63 mol/mol; in data set [3] it was 0.59 mol/mol; in data set [6], 0.59 mol/mol; in the data set on Rattus norvegicus [7], 61%; in data set [8] it was 0.37 mol/mol; in data set [10] it was 0.28 mol/mol. Moreover, the Activity in data set [11] is listed as 0.15 mol/mol; in data set [14], “Not Active”. In the data set on Rattus norvegicus [4], the UI amounted to 7.
For the molecule `O=C(COCc1c(-c2ccccc2)no[n+]1[O-])Nc1ccc(C(=O)/C=C/c2ccco2)cc1`, the inhibition in vivo at 100 mg/kg worked out at 49% in the data set with Rattus norvegicus [1]; 30% with Rattus norvegicus [5]; 59% in the data set with Rattus norvegicus [9]; 58% in the data set on Rattus norvegicus [12]; 45% in the data set on Rattus norvegicus [13]. Also, the Activity came out at 0.65 mol/mol in data set [2]; 0.54 mol/mol in data set [3]; 0.499 mol/mol in [6]; 76% with Rattus norvegicus [7]; 0.4 mol/mol in [8]; 0.23 mol/mol in data set [10]. The Activity is on record as 0.16 mol/mol in data set [11] and “Not Active” in [14]. In the data set with Rattus norvegicus [4], the UI turned out to be 2.5.
Consider `C/C(=N/O)c1ccc(OCC(=O)Nc2ccc(C(=O)/C=C/c3ccc4c(c3)OCO4)cc2)cc1`, for which the inhibition in vivo at 100 mg/kg in the data set with Rattus norvegicus [1] came out at 44%; in the data set on Rattus norvegicus [5], 40%; in the data set with Rattus norvegicus [9], 59%; with Rattus norvegicus [12], 52%; in the data set with Rattus norvegicus [13], 49%. The Activity in data set [2] was found to be 0.26 mol/mol; in data set [3], 0.24 mol/mol; in data set [6], 0.31 mol/mol; in the data set on Rattus norvegicus [7], 77%; in data set [8] it was 0.25 mol/mol; in data set [10], 0.16 mol/mol. The Activity in data set [11] is 0.14 mol/mol; in data set [14] it was “Not Active”. Further, the UI in the data set on Rattus norvegicus [4] is 4.
Take `O=C(CO[N+](=O)[O-])Nc1ccc(C(=O)/C=C/c2ccc3c(c2)OCO3)cc1`: the inhibition in vivo at 100 mg/kg was 54% in the data set with Rattus norvegicus [1]; 38% with Rattus norvegicus [5]; 61% in the data set on Rattus norvegicus [9]; 55% with Rattus norvegicus [12]; 45% in the data set on Rattus norvegicus [13]. Moreover, the Activity in data set [2] is 0.73 mol/mol; in [3], 0.67 mol/mol; in [6], 0.64 mol/mol; with Rattus norvegicus [7] it was 79%; in data set [8], 0.6 mol/mol; in [10], 0.45 mol/mol. In addition, the Activity is listed as 0.39 mol/mol in data set [11] and “Not Active” in data set [14]. Moreover, the UI in the data set with Rattus norvegicus [4] worked out at 3.
In the case of `CC(O[N+](=O)[O-])C(=O)Nc1ccc(C(=O)/C=C/c2ccc3c(c2)OCO3)cc1` (stereo unspecified), the inhibition in vivo at 100 mg/kg in the data set with Rattus norvegicus [1] worked out at 53%; with Rattus norvegicus [5], 45%; in the data set with Rattus norvegicus [9] it was 59%; in the data set on Rattus norvegicus [12], 54%; in the data set with Rattus norvegicus [13], 40%. Besides, the Activity in data set [2] is 0.15 mol/mol; in data set [3] it was 0.12 mol/mol; in data set [6], 0.28 mol/mol; with Rattus norvegicus [7], 77%; in data set [8], 0.4 mol/mol; in data set [10] it was 0.14 mol/mol. The figures for the Activity in data set [11] and in data set [14] were 0.1 mol/mol and “Not Active”, respectively. Also, in the data set with Rattus norvegicus [4], the UI came to 4.
On to `COc1ccc(/C=C/C(=O)c2ccc(NC(=O)CO[N+](=O)[O-])cc2)cc1`, for which the inhibition in vivo at 100 mg/kg in the data set on Rattus norvegicus [1] came out at 46%; in the data set with Rattus norvegicus [5] it was 33%; with Rattus norvegicus [9], 53%; with Rattus norvegicus [12], 51%; in the data set on Rattus norvegicus [13], 49%. Also, the Activity is reported as 0.68 mol/mol in data set [2]; 0.59 mol/mol in [3]; 0.66 mol/mol in data set [6]; 69% in the data set on Rattus norvegicus [7]; 0.48 mol/mol in data set [8]; 0.31 mol/mol in data set [10]. The Activity in data set [11] is on record as 0.27 mol/mol; in data set [14], “Not Active”. For the same molecule, in the data set on Rattus norvegicus [4], the UI came to 5.8.
